KCNK3 block = human KCNK3 channel inhibitors, primary screen, CHO cells, FluxOR thallium flux, B-score. Potassium channel subfamily K member 3 (Homo sapiens), O14649. FluxOR fluorescence; active compounds read low. B-score at 10 µM. 0.84% of 340,000 active;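 active means B-score under library mean minus 4 SD, starting fluorescence ratio at most library mean plus 5 SD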;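 further: more negative B-score means stronger inhibition of thallium flux through KCNK3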
KCNK9 block = KCNK9 potassium channel inhibitors, primary screen, HEK293 cells, thallium flux. Potassium channel subfamily K member 9 (Homo sapiens), Q9NPC2. FluxOR thallium flux fluorescence; active compounds read low. B-score at 10 µM. 1.2% of 310,000 active. AID 488922, 2010;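 active means ratio B-score over 3 SD below the library mean, with starting fluorescence within 5 SD of its mean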;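 further: negative B-score means less thallium flux so channel inhibition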
KCNQ1 pot = potentiators or activators of KCNQ1 channel, primary screen, cell-based, thallium flux, high-throughput. Potassium voltage-gated channel subfamily KQT member 1 (Homo sapiens), P51787. CHO-K1 KCNQ1, thallium flux FluxOR fluorescence; active compounds read high. B-score at 10 µM. 0.35% of 310,000 active;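 active means fluorescence ratio B-score, a plate-corrected score, at least three library SD, with initial intensity B-score within 5 SD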
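Assay system: stable KCNQ1 CHO-K1 line; medium: assay buffer, equal DMSO in all wells; timing: 90 min dye loading and 20 min compound exposure, both at room temperature; technique: kinetic FluxOR thallium fluorescence, 10-s 1-Hz baseline, 110-s post-stimulus read; read-out basis: B score of baseline-normalized fluorescence ratio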
KCNQ1 inh = inhibitors of human KCNQ1 channel, primary screen, cell-based, thallium flux, high-throughput; Potassium voltage-gated channel subfamily KQT member 1 (Homo sapiens), P51787; CHO-K1 KCNQ1, FluxOR thallium flux fluorescence; active compounds read high; B-score at 10 µM; 1.3% of 310,000 active;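 active means compounds whose thallium flux B-score, printed positive for inhibition, exceeds three library SD while starting fluorescence stays within three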;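 further: channel opened by potassium depolarization with thallium stimulus after 20 min compound exposure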
hERG protect = hERG rescue from dofetilide block, primary screen, cell-based, CHO-hERG, FluxOR thallium flux, dofetilide IC70; Voltage-gated inwardly rectifying potassium channel KCNH2 (Homo sapiens), Q12809; dofetilide IC70 present; activation (rescue from dofetilide block), less the hit threshold, % at 10 µM; 0.51% of 310,000 active; AID 1511, 2009;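 active means activation above the mean of controls blocked by dofetilide plus 5 SD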;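 further: thallium influx through hERG after potassium depolarization seen as dye fluorescence rise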
KCNK9 block conf = KCNK9 potassium channel inhibitors, confirmation, HEK293 cells, thallium flux, duplicate; inhibition, % at 10 µM; FluxOR thallium flux fluorescence; AID 492992, 2010; shares compounds with KCNK9 block; 43% of 4,900 active;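 active means thallium signal inhibited by more than 5 SD of the compound-free buffer control wells, on both duplicate plates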;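 further: 0% = assay buffer control wells without compound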
Kir21 sel = mouse Kir2.1 channel inhibition, confirmation, selectivity assay for KCNK9 modulator project, cell-based, HEK293, thallium flux | Kir2.1 cells, FluxOR thallium flux fluorescence | inhibition, % at 10 µM | shares compounds with KCNK9 block | 4% of 4,900 active;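 active means thallium signal drop more than 5 SD beyond the mean of the no-compound control wells, seen in both duplicate plates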;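 further: signal is fluorescence rise after thallium addition divided by baseline fluorescence; plate controls were assay buffer only for no effect and full block by chlorpromazine control for full effect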
Target sequence (P35561 whole entry, looked up): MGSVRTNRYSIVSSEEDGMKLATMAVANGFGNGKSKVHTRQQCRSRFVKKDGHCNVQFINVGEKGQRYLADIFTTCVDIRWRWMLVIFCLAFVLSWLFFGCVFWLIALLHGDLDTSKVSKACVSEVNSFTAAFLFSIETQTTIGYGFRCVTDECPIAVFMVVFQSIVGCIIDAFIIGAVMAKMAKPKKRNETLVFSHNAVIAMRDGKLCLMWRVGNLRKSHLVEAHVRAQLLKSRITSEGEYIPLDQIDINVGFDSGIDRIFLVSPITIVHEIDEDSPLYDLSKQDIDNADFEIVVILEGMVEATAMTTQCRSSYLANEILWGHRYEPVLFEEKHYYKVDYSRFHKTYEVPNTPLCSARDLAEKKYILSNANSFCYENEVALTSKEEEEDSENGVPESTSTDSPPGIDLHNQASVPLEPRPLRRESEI
KCNK9 uninduced = thallium flux in non-induced HEK293 cells, confirmation, counter-screen for KCNK9 inhibitor project, cell-based, second counter screen, non-induced KCNK9-HEK293 | shares compounds with KCNK9 block | FluxOR thallium flux | inhibition, % at 10 µM | 40% of 4,900 active | AID 492997, 2010;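 active means thallium signal drop beyond 5 SD of the untreated control mean, on both duplicate plates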;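 further: plate controls were buffer only IC0 wells for no effect and SID17386958 at its maximal inhibitory level for full effect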
KCNK3 inh conf = retest of human KCNK3 channel inhibitors, confirmation, CHO cells, FluxOR thallium flux, triplicate; shares compounds with KCNK3 block; AID 651638, 2012; ratio percent of control, % at 10 µM; FluxOR fluorescence; 0% buffer, 100% carvedilol maximal block; 99% of 2,400 active;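 active means ratio percent of control, averaged over triplicates, above buffer control mean plus 5 SD, cut at about 64% in these data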;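 further: ratio is the fluorescence rise from min to max over baseline after thallium stimulus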
KCNK3 noninduced = thallium flux inhibition in non-induced cells, primary screen, counter-screen for KCNK3 inhibitor project, cell-based, non-induced KCNK3 line, FluxOR thallium, triplicate. 40% of 2,400 active. shares compounds with KCNK3 block. non-induced KCNK3 parental cells; active compounds read low. thallium flux ratio (lower = more inhibition) at 10 µM. AID 651747, 2012;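 active means thallium flux ratio, averaged over three wells, more than 5 SD below the buffer control mean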;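 further: host cells are CHO cells without KCNK3 induction; ratio is peak minus trough fluorescence over baseline then normalized to buffer controls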
Active calls of the source: *; ! = not active in a repeat. Compounds with a hit are over-represented: about 3.1% of the library has one in this group of screens.

What do the screens show for `O=C(N/N=C/c1cc([N+](=O)[O-])ccc1Cl)c1cc(-c2ccccc2)nc2ccccc12`?
KCNK3 block: inactive; KCNK9 block: inactive; KCNQ1 pot: inactive; KCNQ1 inh: inactive; hERG protect: -11.7

Results for CCC(CC)COC(=O)C(C#N)c1nc2ccccc2nc1N1CCOCC1 (centres undefined) ?
KCNK3 block: -11.6*; KCNK9 block: -15.8*; KCNQ1 pot: inactive; KCNQ1 inh: inactive; hERG protect: -18.6; KCNK9 block conf: 66.5%*; Kir21 sel: inactive; KCNK9 uninduced: 49.0%*; KCNK3 inh conf: 104.3*; KCNK3 noninduced: 0.128*

What do the screens show for `COc1ccccc1C(CNC(=O)c1ccc(C)c(S(=O)(=O)N2CCCCC2)c1)N1CCCC1` (centres undefined)?
KCNK3 block: inactive

What do the screens show for `Cc1ccc(S(=O)(=O)N(C)C)cc1NC(=O)CSc1nnnn1-c1ccc(O)cc1`?
KCNK3 block: -9.8*; KCNK9 block: -14*; KCNQ1 pot: inactive; KCNQ1 inh: inactive; hERG protect: -14.6; KCNK9 block conf: 41.5%*; Kir21 sel: inactive; KCNK9 uninduced: 25.5%*; KCNK3 inh conf: 106.3*; KCNK3 noninduced: inactive

Results for COC(=O)[C@H](CCSC)NC(=O)N1CCN(c2cccc(C(F)(F)F)c2)CC1 ?
KCNK3 block: inactive; KCNK9 block: -8.77*; KCNQ1 pot: inactive; KCNQ1 inh: inactive; hERG protect: -8.3; KCNK9 block conf: 57.5%*; Kir21 sel: inactive; KCNK9 uninduced: inactive; KCNK3 inh conf: 84.3*; KCNK3 noninduced: inactive

What do the screens show for `CCOc1ccccc1NC(=O)c1cccc2c1C(=O)N(C1CCCCC1)C2`?
KCNK3 block: -10.8*; KCNK9 block: -9.08*; KCNQ1 pot: inactive; KCNQ1 inh: inactive; hERG protect: -8.8; KCNK9 block conf: 37.5%*; Kir21 sel: inactive; KCNK9 uninduced: 33.0%*; KCNK3 inh conf: 99.7*; KCNK3 noninduced: inactive

Results for Cc1cc(C)c2nc(N(CCN(C)C)C(=O)c3ccc4ccccc4c3)sc2c1 ?
KCNK3 block: inactive; KCNK9 block: inactive; KCNQ1 pot: inactive; KCNQ1 inh: inactive; hERG protect: -10.7; KCNK9 block conf: inactive; Kir21 sel: inactive; KCNK9 uninduced: inactive

Results for Cc1ccc(CSc2nc3ccccc3c(=O)n2Cc2ccco2)cc1 ?
KCNK3 block: -8.93*; KCNK9 block: -17.7*; KCNQ1 pot: inactive; KCNQ1 inh: inactive; hERG protect: -8.9; KCNK9 block conf: 80.5%*; Kir21 sel: inactive; KCNK9 uninduced: 45.0%*; KCNK3 inh conf: 115.3*; KCNK3 noninduced: 0.158*

How did Cc1c(C(=O)N(C)Cc2cccc(F)c2)oc2c(Cl)cccc12 do in these assays?
KCNK3 block: -10.7*; KCNK9 block: -13.9*; KCNQ1 pot: inactive; KCNQ1 inh: inactive; hERG protect: -10.3; KCNK9 block conf: 47.0%*; Kir21 sel: inactive; KCNK9 uninduced: 49.0%*; KCNK3 inh conf: 104.0*; KCNK3 noninduced: inactive

How did Cc1ccc(S(=O)(=O)N2CCC(Oc3cccc(C(F)(F)F)c3)CC2)cc1 do in these assays?
KCNK3 block: inactive; KCNK9 block: inactive; KCNQ1 pot: inactive; KCNQ1 inh: inactive; hERG protect: -7.8

Results for CN(NS(=O)(=O)c1ccccc1)C(=O)c1ccccc1 ?
KCNK3 block: inactive

Results for COc1cccc(/C=C/C(=O)OCC(=O)Nc2nnc(-c3ccccc3)o2)c1 ?
KCNK3 block: inactive; KCNK9 block: inactive; KCNQ1 pot: inactive; KCNQ1 inh: inactive; hERG protect: -9.4

What do the screens show for `COc1ccc(-c2ccc3c(c2)C2CC3CCN2S(=O)(=O)c2ccccc2C)cc1` (centres undefined)?
KCNK3 block: inactive

What do the screens show for `Cc1ccc(-c2csc(NC(=O)CCNC(=O)c3ccco3)n2)cc1`?
KCNK3 block: inactive; KCNK9 block: inactive; KCNQ1 pot: inactive; KCNQ1 inh: inactive; hERG protect: -14.0

How did COc1ccccc1NS(=O)(=O)c1ccc(O)c(C(=O)OCc2cccc([N+](=O)[O-])c2)c1 do in these assays?
KCNK3 block: -8.83*; KCNK9 block: -9.18*; KCNQ1 pot: inactive; KCNQ1 inh: inactive; hERG protect: -10.1; KCNK9 block conf: inactive; Kir21 sel: inactive; KCNK9 uninduced: 28.5%*; KCNK3 inh conf: 99.0*; KCNK3 noninduced: inactive

What do the screens show for `CCC(C)NC(=O)c1ccccc1NC(=O)c1ccc(CSc2ccc(C)cc2)cc1` (centres undefined)?
KCNK3 block: inactive; KCNK9 block: inactive; KCNQ1 pot: inactive; KCNQ1 inh: inactive; hERG protect: -12.9; KCNK9 block conf: inactive; Kir21 sel: inactive; KCNK9 uninduced: inactive

Results for CC1CCN(S(=O)(=O)c2ccc3c(c2)oc(=O)n3CC(=O)N2CCc3ccccc3C2)CC1 ?
KCNK3 block: inactive; KCNK9 block: inactive; KCNQ1 pot: inactive; KCNQ1 inh: inactive; hERG protect: -14.1

What do the screens show for `COc1ccc(C(=O)OCC(=O)N2CCN(S(=O)(=O)c3ccc(C)cc3)CC2)cc1[N+](=O)[O-]`?
KCNK3 block: inactive

Assay outcomes (PubChem BioAssay)
